Measured values published in ChEMBL document CHEMBL3351406, “Synthesis and biological evaluation of the [d-MeAla(11)]-epimer of coibamide A” (Bioorg Med Chem Lett, 2015).
pIC50: −log10 of the molar value. Where a SMILES comes first, the peptide text is derived from it. Bridges are numbered along the chain shown (N, C = ends). [ ]: non-standard residue; d: D form. The star is where a group is joined. NMe2Val = CC(C)[C@@H](C(=O)*)N(C)C; NMeI = CC[C@H](C)[C@H](NC)C(=O)O; NMeT = CN[C@H](C(=O)O)[C@@H](C)O; NMeL = CN[C@@H](CC(C)C)C(=O)O; Hiv = CC(C)[C@H](O)C(=O)O; NMeS = CN[C@@H](CO)C(=O)O; NMeA = CN[C@@H](C)C(=O)O; dNMeA = CN[C@H](C)C(=O)O

Assays:
Format in all cases: functional, cell-based
[1] = test system: SF-295; assay: Cytotoxicity against human SF295 cells assessed as growth inhibition after 72 hrs by MTT assay; conditions: SF-295, 72 h
Method in brief: (§1)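 Media: PC-3 in DMEM with 10% FBS, 2 mM L-glutamine and penicillin/streptomycin; SF-295, MDA-MB-231 and H292 in RPMI-1640 with 10% FBS, 2 mM L-glutamine, 1 mM pyruvate and penicillin/streptomycin. Cells were seeded at 3,000 per well 16 h before adding compound or DMSO vehicle, then kept 72 h at 5% CO2. Viability was measured by MTT, normalised to vehicle-treated cells as 100%.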

[2] = Cytotoxicity against human PC3 cells assessed as growth inhibition after 72 hrs by MTT assay; conditions: PC-3, 72 h; method in brief: as §1
[3] = test system: NCI-H292; assay: Cytotoxicity against human NCI-H292 cells assessed as growth inhibition after 72 hrs by MTT assay; conditions: NCI-H292, 72 h; method in brief: as §1
[4] = test system: MDA-MB-231; assay: Cytotoxicity against human MDA-MB-231 cells assessed as growth inhibition after 72 hrs by MTT assay; conditions: MDA-MB-231, 72 h; method in brief: as §1
[5] = Cytotoxicity against human HCT116 cells assessed as growth inhibition after 72 hrs by MTS assay; conditions: HCT-116, 72 h
Method in brief: (§2)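 Seeding per well: A549 500 cells (DMEM), HCT-116 5000 (McCoy's 5A), MCF-7 5000 (EMEM), B16 2000 (DMEM). All media had 10% FBS; cells kept at 37 °C, 5% CO2. Cells settled 6 h, then received compounds pre-diluted 250-fold from DMSO into medium, and were exposed 72 h. Wells were washed with phenol-red-free medium, given MTS for 40 min, and read at 490 nm absorbance.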

[6] = test system: MCF7; assay: Cytotoxicity against human MCF7 cells assessed as growth inhibition after 72 hrs by MTS assay; conditions: MCF7, 72 h; method in brief: as §2
[7] = test system: A549; assay: Cytotoxicity against human A549 cells assessed as growth inhibition after 72 hrs by MTS assay; conditions: A549, 72 h; method in brief: as §2
[8] = test system: B16; assay: Cytotoxicity against mouse B16 cells assessed as growth inhibition after 72 hrs by MTS assay; conditions: B16, 72 h; method in brief: as §2

With CC[C@H](C)[C@H]1C(=O)N[C@@H](C)C(=O)N(C)[C@@H](CC(C)C)C(=O)N[C@@H](Cc2ccc(OC)cc2)C(=O)N(C)[C@@H](C)C(=O)O[C@H](C)[C@H](N(C)C(=O)[C@H](CC(C)C)N(C)C(=O)[C@H](COC)N(C)C(=O)[C@@H](OC(=O)[C@H](C(C)C)N(C)C)C(C)C)C(=O)N(C)[C@@H](COC)C(=O)N1C (NMe2Val-[Hiv][NMeS](Me)[NMeL][NMeT][NMeS](Me)[NMeI]A[NMeL]Y(Me)[NMeA]; ester 4-C) as the compound, how does the pIC50 [1] read?
The pIC50 was 6.66.

What about the pIC50 [2] of the same compound?
The pIC50 was 7.10.

What about the pIC50 [3] of the same compound?
The pIC50 was 6.91.

What about the pIC50 [4] of the same compound?
The pIC50 was 7.18.

With CC[C@H](C)[C@H]1C(=O)N[C@@H](C)C(=O)N(C)[C@@H](CC(C)C)C(=O)N[C@@H](Cc2ccc(OC)cc2)C(=O)N(C)[C@H](C)C(=O)O[C@H](C)[C@H](N(C)C(=O)[C@H](CC(C)C)N(C)C(=O)[C@H](COC)N(C)C(=O)[C@@H](OC(=O)[C@H](C(C)C)N(C)C)C(C)C)C(=O)N(C)[C@@H](COC)C(=O)N1C (NMe2Val-[Hiv][NMeS](Me)[NMeL][NMeT][NMeS](Me)[NMeI]A[NMeL]Y(Me)[dNMeA]; ester 4-C) as the compound, how does the pIC50 [1] read?
The pIC50 was 6.09.

And the pIC50 [2]?
The pIC50 was 6.37.

What about the pIC50 [5] of the same compound?
Its pIC50 is 7.35.

And the pIC50 [6]?
The pIC50 was 7.31.

And the pIC50 [3]?
The pIC50 was 6.21.

And the pIC50 [7]?
Its pIC50 is 7.72.

What about the pIC50 [4] of the same compound?
The pIC50 was 6.26.

What about the pIC50 [8] of the same compound?
Its pIC50 is 7.26.
